Laboratory results as given in ChEMBL document CHEMBL1687826, “Flow cytometry as a tool to determine the effects of cell wall-active antibiotics on vancomycin-susceptible and -resistant Enterococcus faecalis strains” (Antimicrob Agents Chemother, 2011).
Active and inactive are the calls of the source. The calls are words filed in the database; no cut-off is given here.

Key:
Enterococcus faecalis [1] = experiment: Antibacterial activity against […] Enterococcus faecalis BM4316 using BHI broth by macrodilution method; format: functional
In short: (§1)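 Macrodilution per CLSI in BHI broth at 37°C, with 50 μg/ml free Ca2+ for daptomycin; MIC read as lowest concentration with no growth after 1 day.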

Enterococcus faecalis [2] = experiment: Antibacterial activity against […] Enterococcus faecalis BM4275 using BHI broth by macrodilution method; format: functional; in short: as §1
Enterococcus faecalis [3] = experiment: Antibacterial activity against vancomycin-susceptible Enterococcus faecalis JH2-2 using BHI broth by macrodilution method; format: functional; in short: as §1
Enterococcus faecalis [4] = experiment: Antibacterial activity against […] Enterococcus faecalis BM4275 assessed as increase in cell size at 0.25 times MIC after 30 to 90 mins by flow cytometric analysis relative to control; format: functional, organism-based
In short: (§2)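 10^5 CFU/ml exponential cells in BHI, 37°C, exposed to 0.25× or 1× MIC (daptomycin with 50 μg/ml free Ca2+) for 30, 60, 90 min, then diluted to ca. 10^4 CFU/ml in PBS. Flow cytometry forward scatter, log amplifiers, 5,000 events; % increase in size versus untreated control, triplicate, mean ± SD; Kruskal-Wallis then Mann-Whitney.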

Enterococcus faecalis [5] = experiment: Antibacterial activity against […] Enterococcus faecalis BM4316 assessed as increase in cell size at 0.25 times MIC after 30 to 90 mins by flow cytometric analysis relative to control; format: functional, organism-based; in short: as §2
Enterococcus faecalis [6] = experiment: Antibacterial activity against […] Enterococcus faecalis BM4316 assessed as membrane potential/size ratio at 0.25 to 1 times MIC after 1 hr […]; format: functional, organism-based
Enterococcus faecalis [7] = experiment: Drug uptake in vancomycin[…]-type Enterococcus faecalis BM4316 assessed as red-fluorescent bacteria at 1 times MIC after 1 hr by confocal microscopy
Enterococcus faecalis [8] = experiment: Antibacterial activity against vancomycin-susceptible Enterococcus faecalis JH2-2 assessed as decrease in bacterial count at 4 times MIC after 180 mins using BHI broth; format: functional, organism-based
In short: (§3)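 Exponential-phase suspension (10^5 CFU/ml) in BHI, 37°C, exposed to 4× MIC for 180 min alongside antibiotic-free control; daptomycin medium carried 50 μg/ml free Ca2+. Survivors counted on BHI agar; value is mean difference in log10 CFU/ml with versus without antibiotic, 4 independent experiments, mean ± SD.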

Enterococcus faecalis [9] = experiment: Drug uptake in vancomycin[…]-type Enterococcus faecalis BM4275 assessed as red-fluorescent bacteria at 1 times MIC after 1 hr by confocal microscopy
Enterococcus faecalis [10] = experiment: Antibacterial activity against […] Enterococcus faecalis BM4275 assessed as decrease in bacterial count at 4 times MIC after 180 mins using BHI broth; format: functional, organism-based; in short: as §3
Enterococcus faecalis [11] = experiment: Antibacterial activity against vancomycin-susceptible Enterococcus faecalis JH2-2 assessed as increase in cell size at 0.25 times MIC after 30 to 90 mins by flow cytometric analysis relative to control; format: functional, organism-based; in short: as §2
Enterococcus faecalis [12] = experiment: Antibacterial activity against […] Enterococcus faecalis BM4316 assessed as decrease in bacterial count at 4 times MIC after 180 mins using BHI broth; format: functional, organism-based; in short: as §3
Enterococcus faecalis [13] = experiment: Antibacterial activity against vancomycin-susceptible Enterococcus faecalis JH2-2 assessed as dismorphic bacterial chains at 1 times MIC after 1 hr using BacLight Live/Dead kit by confocal microscopy
Enterococcus faecalis [14] = experiment: Antibacterial activity against […] Enterococcus faecalis BM4275 assessed as dismorphic bacterial chains at 1 times MIC after 1 hr by confocal microscopy
Enterococcus faecalis [15] = experiment: Antibacterial activity against vancomycin-susceptible Enterococcus faecalis JH2-2 assessed as membrane potential/size ratio at 0.25 to 1 times MIC after 1 hr by flow cytometry
Enterococcus faecalis [16] = experiment: Antibacterial activity against […] Enterococcus faecalis BM4275 assessed as membrane potential/size ratio at 0.25 to 1 times MIC after 1 hr […]; format: functional, organism-based
Enterococcus faecalis [17] = experiment: Drug uptake in vancomycin-susceptible Enterococcus faecalis JH2-2 assessed as red-fluorescent bacteria at 1 times MIC after 1 hr by confocal microscopy
Enterococcus faecalis [18] = experiment: Antibacterial activity against […] Enterococcus faecalis BM4316 assessed as dismorphic bacterial chains at 1 times MIC after 1 hr by confocal microscopy
Enterococcus faecalis [19] = experiment: Antibacterial activity against vancomycin-susceptible Enterococcus faecalis JH2-2 assessed as increase in cell size at 1 times MIC after 30 to 90 mins by flow cytometric analysis relative to control; format: functional, organism-based
In short: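 Exponentially growing cells at 10^5 CFU/ml in BHI broth at 37°C were exposed to 0.25× or 1× MIC and sampled at 30, 60 and 90 min. Untreated controls were run alongside. Cells were diluted to ca. 10^4 CFU/ml in PBS and gated on log forward scatter for 5,000 events. Runs were in triplicate, reported as mean % size increase versus control.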

Enterococcus faecalis [20] = experiment: Antibacterial activity against […] Enterococcus faecalis BM4275 assessed as increase in cell size at 1 times MIC after 30 to 90 mins by flow cytometric analysis relative to control; format: functional, organism-based; in short: as §2
Enterococcus faecalis [21] = experiment: Antibacterial activity against […] Enterococcus faecalis BM4275 assessed as change in CFU count at 1 times MIC after 30 to 90 mins; format: functional, organism-based
In short: (§4)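 Exponentially growing cells, 10^5 CFU/ml in BHI at 37°C, exposed to 1× MIC antibiotic (daptomycin medium with 50 μg/ml free Ca2+) for 30, 60 and 90 min; viable counts by enumeration on BHI agar.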

Enterococcus faecalis [22] = experiment: Antibacterial activity against vancomycin-susceptible Enterococcus faecalis JH2-2 assessed as change in CFU count at 1 times MIC after 30 to 90 mins; format: functional, organism-based; in short: as §4
Staphylococcus aureus = experiment: Antibacterial activity against Staphylococcus aureus ATCC 29213 assessed as cells with altered cell wall morphology at 8 times MIC after 60 mins; format: functional
Enterococcus faecalis [23] = experiment: Antibacterial activity against […] Enterococcus faecalis BM4316 assessed as increase in cell size at 1 times MIC after 30 to 90 mins by flow cytometric analysis relative to control; format: functional, organism-based; in short: as §2
Enterococcus faecalis [24] = experiment: Antibacterial activity against […] Enterococcus faecalis BM4316 assessed as change in CFU count at 1 times MIC after 30 to 90 mins; format: functional, organism-based; in short: as §4

## CN[C@H](CC(C)C)C(=O)N[C@H]1C(=O)N[C@@H](CC(N)=O)C(=O)N[C@H]2C(=O)N[C@H]3C(=O)N[C@H](C(=O)N[C@H](C(=O)O)c4cc(O)cc(O)c4-c4cc3ccc4O)[C@H](O)c3ccc(c(Cl)c3)Oc3cc2cc(c3O[C@@H]2O[C@H](CO)[C@@H](O)[C@H](O)[C@H]2O[C@H]2C[C@](C)(NCCCCNc3cc(C(F)(F)F)nc4cc(Cl)ccc34)[C@H](O)[C@H](C)O2)Oc2ccc(cc2Cl)[C@H]1O [listing 1 of 2 here]
Enterococcus faecalis [1]
  Activity: 4 µg/mL
Enterococcus faecalis [2]
  Activity: 2 µg/mL
Enterococcus faecalis [3]
  Activity: 0.5 µg/mL

## CCCCCCCCCCNCCN[C@@]1(C)C[C@H](O[C@H]2[C@H](Oc3c4cc5cc3Oc3ccc(cc3Cl)[C@@H](O)[C@@H](NC(=O)[C@@H](CC(C)C)NC)C(=O)N[C@@H](CC(N)=O)C(=O)N[C@H]5C(=O)N[C@H]3C(=O)N[C@H](C(=O)N[C@H](C(=O)O)c5cc(O)c(CNCP(=O)(O)O)c(O)c5-c5cc3ccc5O)[C@H](O)c3ccc(c(Cl)c3)O4)O[C@H](CO)[C@@H](O)[C@@H]2O)O[C@@H](C)[C@H]1O [TELAVANCIN]
Enterococcus faecalis [4]
  Activity: Active
Enterococcus faecalis [5]
  Activity: Active
Enterococcus faecalis [6]
  Activity: inactive
Enterococcus faecalis [7]
  Drug uptake: Active
Enterococcus faecalis [8]
  Activity: Active
Enterococcus faecalis [9]
  Drug uptake: Active
Enterococcus faecalis [10]
  Activity: Active
Enterococcus faecalis [1]
  Activity: 4 µg/mL
Enterococcus faecalis [2]
  Activity: 1 µg/mL
Enterococcus faecalis [11]
  Activity: Active
Enterococcus faecalis [12]
  Activity: Active
Enterococcus faecalis [13]
  Activity: inactive
Enterococcus faecalis [14]
  Activity: inactive
Enterococcus faecalis [3]
  Activity: 1 µg/mL
Enterococcus faecalis [15]
  Activity: inactive
Enterococcus faecalis [16]
  Activity: inactive
Enterococcus faecalis [17]
  Drug uptake: Active
Enterococcus faecalis [18]
  Activity: inactive

## CN[C@H](CC(C)C)C(=O)N[C@H]1C(=O)N[C@@H](CC(N)=O)C(=O)N[C@H]2C(=O)N[C@H]3C(=O)N[C@H](C(=O)N[C@@H](C(=O)O)c4cc(O)cc(O)c4-c4cc3ccc4O)[C@H](O)c3ccc(c(Cl)c3)Oc3cc2cc(c3O[C@@H]2O[C@H](CO)[C@@H](O)[C@H](O)[C@H]2O[C@H]2C[C@](C)(NCCCCNc3cc(C(F)(F)F)nc4cc(Cl)ccc34)[C@H](O)[C@H](C)O2)Oc2ccc(cc2Cl)[C@H]1O
Enterococcus faecalis [5]
  Activity: Active
Enterococcus faecalis [6]
  Activity: inactive
Enterococcus faecalis [8]
  Activity: Active
Enterococcus faecalis [10]
  Activity: Active
Enterococcus faecalis [11]
  Activity: Active
Enterococcus faecalis [12]
  Activity: Active
Enterococcus faecalis [13]
  Activity: inactive
Enterococcus faecalis [14]
  Activity: inactive
Enterococcus faecalis [15]
  Activity: inactive
Enterococcus faecalis [16]
  Activity: inactive
Enterococcus faecalis [18]
  Activity: inactive

## CN[C@H](CC(C)C)C(=O)N[C@H]1C(=O)N[C@@H](CC(N)=O)C(=O)N[C@H]2C(=O)N[C@H]3C(=O)N[C@H](C(=O)N[C@H](C(=O)O)c4cc(O)cc(O)c4-c4cc3ccc4O)[C@H](O)c3ccc(c(Cl)c3)Oc3cc2cc(c3O[C@@H]2O[C@H](CO)[C@@H](O)[C@H](O)[C@H]2O[C@H]2C[C@](C)(NCCCCNc3cc(C(F)(F)F)nc4cc(Cl)ccc34)[C@H](O)[C@H](C)O2)Oc2ccc(cc2Cl)[C@H]1O [listing 2 of 2 here]
Enterococcus faecalis [7]
  Drug uptake: Active
Enterococcus faecalis [9]
  Drug uptake: Active
Enterococcus faecalis [17]
  Drug uptake: Active

## CCCCCCCCCC(=O)N[C@@H](Cc1c[nH]c2ccccc12)C(=O)N[C@H](CC(N)=O)C(=O)N[C@@H](CC(=O)O)C(=O)N[C@@H]1C(=O)NCC(=O)N[C@@H](CCCN)C(=O)N[C@@H](CC(=O)O)C(=O)N[C@H](C)C(=O)N[C@@H](CC(=O)O)C(=O)NCC(=O)N[C@H](CO)C(=O)N[C@@H]([C@H](C)CC(=O)O)C(=O)N[C@@H](CC(=O)c2ccccc2N)C(=O)O[C@@H]1C
Enterococcus faecalis [4]
  Activity: Active
Enterococcus faecalis [5]
  Activity: Active
Enterococcus faecalis [6]
  Activity: inactive
Enterococcus faecalis [19]
  Activity: Active
Enterococcus faecalis [7]
  Drug uptake: Active
Enterococcus faecalis [8]
  Activity: Active
Enterococcus faecalis [20]
  Activity: Active
Enterococcus faecalis [9]
  Drug uptake: Active
Enterococcus faecalis [10]
  Activity: Active
Enterococcus faecalis [21]
  Activity: Active
Enterococcus faecalis [1]
  Activity: 2 µg/mL
Enterococcus faecalis [2]
  Activity: 2 µg/mL
Enterococcus faecalis [22]
  Activity: Active
Enterococcus faecalis [11]
  Activity: Active
Enterococcus faecalis [12]
  Activity: Active
Enterococcus faecalis [13]
  Activity: Active
Staphylococcus aureus
  Activity: >90%
Enterococcus faecalis [14]
  Activity: Active
Enterococcus faecalis [3]
  Activity: 2 µg/mL
Enterococcus faecalis [15]
  Activity: inactive
Enterococcus faecalis [16]
  Activity: inactive
Enterococcus faecalis [23]
  Activity: Active
Enterococcus faecalis [17]
  Drug uptake: Active
Enterococcus faecalis [18]
  Activity: Active
Enterococcus faecalis [24]
  Activity: Active

## CN[C@H](CC(C)C)C(=O)N[C@H]1C(=O)N[C@@H](CC(N)=O)C(=O)N[C@H]2C(=O)N[C@H]3C(=O)N[C@H](C(=O)N[C@H](C(=O)O)c4cc(O)cc(O)c4-c4cc3ccc4O)[C@H](O)c3ccc(c(Cl)c3)Oc3cc2cc(c3O[C@@H]2O[C@H](CO)[C@@H](O)[C@H](O)[C@H]2O[C@H]2C[C@](C)(N)[C@H](O)[C@H](C)O2)Oc2ccc(cc2Cl)[C@H]1O [VANCOMYCIN]
Enterococcus faecalis [6]
  Activity: inactive
Enterococcus faecalis [19]
  Activity: Active
Enterococcus faecalis [7]
  Drug uptake: Active
Enterococcus faecalis [8]
  Activity: Active
Enterococcus faecalis [9]
  Drug uptake: Active
Enterococcus faecalis [10]
  Activity: Active
Enterococcus faecalis [1]
  Activity: 512 µg/mL
Enterococcus faecalis [2]
  Activity: 256 µg/mL
Enterococcus faecalis [11]
  Activity: Active
Enterococcus faecalis [12]
  Activity: Active
Enterococcus faecalis [13]
  Activity: inactive
Enterococcus faecalis [14]
  Activity: inactive
Enterococcus faecalis [3]
  Activity: 4 µg/mL
Enterococcus faecalis [15]
  Activity: inactive
Enterococcus faecalis [16]
  Activity: inactive
Enterococcus faecalis [17]
  Drug uptake: Active
Enterococcus faecalis [18]
  Activity: inactive
